This passage reports folding enthalpy and Tm results from the array DNA melting data of Ke et al. (doi:10.1101/2024.01.08.574731).

The nature of data set [1]: folding enthalpy; higher = less favourable; fluorescence melt of hairpins on a sequencing array, two-state fit. The conditions noted are these: sodium 0.088 M. Put shortly: (§1)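 Hairpins were imaged by Cy3 fluorescence on a sequenced MiSeq flow cell with annealed Cy3 and quencher oligos, in 50 mM Na-HEPES pH 8.0, 25 mM NaCl, in 2.5 °C steps up to 60 °C. Bootstrapped two-state fits of normalised signals gave melting temperature and folding enthalpy. Four replicates were combined by inverse variance, and fitted temperatures were raised by 9.35 °C to match UV melts.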

Data set [2] is described as follows: melting temperature; fluorescence melt of hairpins on a sequencing array, two-state fit, raised by 9.35 °C to match UV melts. The note with it: sodium 0.088 M. A digest of the protocol: as §1

For CGTGCGGAAACGCCGACG ((((((....)))..))), in data set [1], the folding enthalpy was -15.6 kcal/mol. Further, the Tm in data set [2] was 44.5 °C.
The corresponding values for GCGACCACTCGC ((((....)))) are -25.4 kcal/mol and 47 °C.
For GCGGTGTGCCGC ((((....)))) the same measures were -19.1 kcal/mol and 67.6 °C.
For GCAAGGCGAAAGCCAGGC ((..(((....)))..)) the same measures were -18.8 kcal/mol and 52.2 °C.
Take GTGGCTGGAAACAGTCAC (((.(((....))).))): the folding enthalpy in data set [1] is -36.9 kcal/mol. In addition, in data set [2], the Tm was determined as 55.1 °C.
The corresponding values for GGGAGGGGAAACCCTTCC ((.((((....)))).)) are -32.4 kcal/mol and 51.6 °C.
As to GCTGTCGGAAACGGTAGC (((..((....))..))), the folding enthalpy in data set [1] is -28.9 kcal/mol. For the same sequence, the Tm in data set [2] was found to be 41.8 °C.
On to GATCGGCGACCGATC ((((((...)))))), for which the folding enthalpy in data set [1] was -34.2 kcal/mol. In data set [2], the Tm came to 56.4 °C.
The corresponding values for GCTTTCGAAAGAAATAGC ((((((....)))..))) are -20 kcal/mol and 36.8 °C.
In the case of GCAGCCGAAAGGCCATGC ((((((....)))..))), in data set [1], the folding enthalpy was -13.9 kcal/mol. The Tm in data set [2] is 40.3 °C.
For the sequence GATCTTCGAAAAGATC ((((((....)))))), in data set [1], the folding enthalpy was -24.9 kcal/mol. In data set [2], the Tm worked out at 40.5 °C.
With GATCGAGGAATCGATC ((((((....)))))), in data set [1], the folding enthalpy was -33.2 kcal/mol. Also, the Tm in data set [2] is 55.9 °C.
The corresponding values for GCTGGAGGAAACTCTAGC (((.(((....))).))) are -40.4 kcal/mol and 48.4 °C.
For GCTTGAGGAAACTCAGGC ((.((((....)))).)) the same measures were -32.9 kcal/mol and 47.6 °C.
With GATCACTCCTGTGATC ((((((....)))))), the folding enthalpy in data set [1] is -33.9 kcal/mol. Moreover, in data set [2], the Tm was 59.7 °C.
For GATCCGTGGTCGGATC ((((((....)))))) the same measures were -38.8 kcal/mol and 58.7 °C.
For GCTGACGAAAGTCTTAGC ((((((....)))..))) the same measures were -22.6 kcal/mol and 39.8 °C.
For CGCGGAAGGCTCCGCG ((((((....)))))) the same measures were -30.1 kcal/mol and 68.7 °C.
Take GGGTCGGGAAACCGGCCC (((.(((....))).))): the folding enthalpy in data set [1] is -36.3 kcal/mol. For the same sequence, in data set [2], the Tm was 67.1 °C.
The corresponding values for GTGCGCGAAAGCGACCAC ((((((....)))..))) are -10.4 kcal/mol and 43.8 °C.
The corresponding values for GATCTCGGAGAGATC ((((((...)))))) are -33.3 kcal/mol and 67.4 °C.
The corresponding values for GATCTCTGAGGAGATC ((((((....)))))) are -43.4 kcal/mol and 55.8 °C.
In the case of GGGTACTCGAAAGAGCCC (((..(((....)))))), in data set [1], the folding enthalpy was -19.6 kcal/mol. Also, the Tm in data set [2] came out at 39.6 °C.
For GTCGTGGCGAAAGCCGAC (((..(((....)))))) the same measures were -17.2 kcal/mol and 54.6 °C.
For the sequence GATCACAAGGGTGATC ((((((....)))))), the folding enthalpy in data set [1] is -36.4 kcal/mol. In addition, the Tm in data set [2] was 55.9 °C.
The corresponding values for GAGGGTGAAAACCCTC ((((((....)))))) are -32.4 kcal/mol and 64.2 °C.
The corresponding values for GATCGCTCGTGCGATC ((((((....)))))) are -41.6 kcal/mol and 67.2 °C.
With GGGTATGGAAACATGTCC ((..(((....)))..)), the folding enthalpy in data set [1] is -15.6 kcal/mol. For the same sequence, the Tm in data set [2] was found to be 34 °C.
The corresponding values for GATCAACGTGTTGATC ((((((....)))))) are -60.2 kcal/mol and 57.4 °C.
Consider GATCCATTTTGGATC ((((((...)))))), for which, in data set [1], the folding enthalpy is -33.5 kcal/mol. Also, in data set [2], the Tm turned out to be 53.6 °C.
For GCGGATACCGC ((((...)))) the same measures were -25.8 kcal/mol and 57.1 °C.
Consider GCGACCGATCGC ((((....)))), for which, in data set [1], the folding enthalpy was -21.4 kcal/mol. In data set [2], the Tm worked out at 45.6 °C.
Consider GTACGGTCGAAAGACTAC (((..(((....)))))), for which the folding enthalpy in data set [1] is -10.6 kcal/mol. For the same sequence, the Tm in data set [2] was 26.8 °C.
For GATCTGCTTCCAGATC ((((((....)))))) the same measures were -33.4 kcal/mol and 48.5 °C.
For GGCTGGTCGAAAGACGCC (((..(((....)))))) the same measures were -27 kcal/mol and 52.1 °C.
For GATCCGCCTTCGGATC ((((((....)))))) the same measures were -44.3 kcal/mol and 55.9 °C.
GTCGGCGCGAAAGCGGAC (((..(((....)))))): in data set [1], the folding enthalpy is -13.8 kcal/mol. The Tm in data set [2] was 45.6 °C.
